IDH1 mut inh: blocks human IDH1 R132H reductase activity | O75874 | diaphorase/resazurin fluorescence, 60 min | inhibition, % at 10 µM | 70,000 compounds, 0.18% hits | AID 624101; in the data active means inhibition above about 34%; inconclusive means no clear call, values can overlap the other calls; inactive means below about 11%;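 further: 0% = DMSO and 100% = no enzyme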
Target sequence (O75874 whole entry R132H): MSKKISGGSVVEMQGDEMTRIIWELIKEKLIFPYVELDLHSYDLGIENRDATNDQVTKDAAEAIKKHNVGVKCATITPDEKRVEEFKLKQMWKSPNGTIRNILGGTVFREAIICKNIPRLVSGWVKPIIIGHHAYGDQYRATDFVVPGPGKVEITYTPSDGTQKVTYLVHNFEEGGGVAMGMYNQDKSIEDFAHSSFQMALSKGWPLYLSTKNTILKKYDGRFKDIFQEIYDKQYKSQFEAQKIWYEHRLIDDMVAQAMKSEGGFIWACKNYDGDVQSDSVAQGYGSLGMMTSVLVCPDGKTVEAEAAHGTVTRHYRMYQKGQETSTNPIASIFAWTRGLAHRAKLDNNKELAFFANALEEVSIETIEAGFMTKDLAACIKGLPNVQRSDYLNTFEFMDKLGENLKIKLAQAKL
T cruzi growth-1: blocks T. cruzi growth in NIH3T3 culture; T. cruzi beta-gal in NIH3T3, GalScreen luminescence, 90 h; inhibition, % at 8.34 µM; 77,000 compounds, 5.9% hits; AID 624255;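 active means mean inhibition above about 93%, with at least 55% of replicates each passing it, limit read from the data, passing the limit was not always enough; inconclusive means only one of those two conditions holds; inactive means neither condition holds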
Pf Dd2 growth: inhibitors of Plasmodium falciparum Dd2 growth; P. falciparum Dd2 growth, SYBR Green, 72 h; stronger effect = lower value; activity change, % at 10 µM; 94,000 compounds, 2.3% hits; in the data active means activity change below about -80%; inconclusive means no clear call, values can overlap the other calls
KDM4C inh: KDM4C (human) demethylase inhibition; 96,000 compounds, 0.15% hits; GST-KDM4C 2-372, H3K9me3 peptide, LANCE TR-FRET; inhibition, % at 12.5 µM; AID 720574;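 active means mean replicate inhibition above about 25%, with at least 55% of replicates also reaching it, limit read from the data, passing the limit was not always enough; inconclusive means only one of those two conditions met; inactive means neither condition met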
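Test system: N-terminal GST-fused human GASC-1 (KDM4C) fragment, residues 2-372; quantity: GASC-1 enzyme at 10 nM final in reaction; dosing: single dose; schedule: 30 min demethylation and 1 h detection at room temperature; signal: LANCE TR-FRET, excitation 340 nm, emissions 618 and 671 nm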
T cruzi growth-2: inhibitors of T. cruzi proliferation; inhibition, % at 8.35 µM; 5,600 compounds, 72% hits; T. cruzi beta-gal in NIH3T3, GalScreen luminescence, 90 h; shares compounds with T cruzi growth-1;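 active means mean replicate inhibition above about 95% and at least 55% of replicates individually reaching it, limit read from the data; inconclusive means only one of the two criteria is met; inactive means neither criterion is met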
T cruzi growth-3: inhibitors of T. cruzi proliferation. shares compounds with T cruzi growth-1. inhibition, % at 2.09 µM. T. cruzi beta-gal in NIH3T3, GalScreen luminescence, 90 h. AID 651740. 5,600 compounds, 21% hits;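 active means mean inhibition above about 95%, with at least 55% of replicates also reaching it, limit read from the data; inconclusive means meets just one of the two conditions; inactive means meets neither condition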;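 further: plate controls were neutral control median for no effect and positive control median for full effect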
3T3 cytotox: cytotoxicity in mouse NIH/3T3 fibroblasts; shares compounds with T cruzi growth-1; NIH/3T3 viability, CellTiter-Glo ATP luminescence, 90 h; cytotoxicity (signal decrease), % at 8.35 µM; 5,600 compounds, 14% hits;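 active means mean signal decrease across replicates above about 35% based on untreated-well scatter, with enough replicates individually passing, limit read from the data; inconclusive means no rule stated though some were filed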;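 further: 0% = median of neutral control wells and 100% = median of positive control wells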
NIH3T3 tox 2: kills mouse NIH/3T3 fibroblasts; shares compounds with T cruzi growth-1; NIH/3T3 viability, CellTiter-Glo ATP luminescence, 90 h; inhibition, % at 24.9 µM; 5,600 compounds, 56% hits; AID 651744;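 active means mean loss of cell viability signal at or above a set limit, and enough replicates individually reaching it; inconclusive means meets only the mean limit or only the replicate share; inactive means meets neither condition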;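 further: 0% = median of neutral control wells and 100% = median of positive control wells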
Starred values were filed as active, the others as inactive; ? = inconclusive; nt = no result given. The list is not random: actives were taken first. Their share in the collection is about 5.9%.

SMILES | IDH1 mut inh | T cruzi growth-1 | Pf Dd2 growth | KDM4C inh | T cruzi growth-2 | T cruzi growth-3 | 3T3 cytotox | NIH3T3 tox 2
Cc1sc2ncn(CC(=O)Nc3ccc(F)c(Cl)c3)c(=O)c2c1C | 0 | nt | nt | nt | nt | nt | nt | nt
C[C@H](CO)N1C[C@H](C)[C@@H](CN(C)Cc2ccc(Oc3ccccc3)cc2)Oc2ccc(NC(=O)Cc3ccccc3)cc2C1=O | 1 | ? | -1 | 2 | 78 | 83 | 7 | 89*
CCCC#Cc1ccc2c(c1)O[C@H](CN(C)S(=O)(=O)c1cccc(F)c1)[C@@H](C)CN([C@@H](C)CO)S2(=O)=O | -2 | 114* | -36 | -3 | 100* | 117* | 0 | 104*
NC(CC(=O)O)c1cccc([N+](=O)[O-])c1 (stereo not given) | 0 | nt | nt | nt | nt | nt | nt | nt
Cc1noc(C)c1S(=O)(=O)Nc1ccc2c(c1)C(=O)N([C@H](C)CO)C[C@H](C)[C@@H](CN(C)Cc1ccc(C(F)(F)F)cc1)OCCCC[C@@H](C)O2 | nt | 96* | 11 | 0 | 106* | 24 | 13 | 4
CCCC(=O)Nc1ccc2c(c1)C(=O)N(C)C[C@@H](OC)[C@H](C)CN(Cc1cc(F)ccc1F)[C@H](C)CO2 | 0 | 69 | -64 | 0 | nt | nt | nt | nt
COc1ccc(S(=O)(=O)Nc2ccc3c(c2)C(=O)N([C@H](C)CO)C[C@H](C)[C@@H](CN(C)C(=O)Nc2ccc(C(F)(F)F)cc2)OCCCC[C@@H](C)O3)cc1 | 2 | 108* | -66 | 0 | 99* | 31 | -8 | 4
C[C@H](CO)N1C[C@H](C)[C@H](CN(C)C(=O)c2cccc(F)c2)Oc2ncc(/C=C/c3ccccc3)cc2C1=O | -4 | 107* | -70 | -4 | 107* | 46 | 27 | 67*
CN1c2ccc(Br)cc2[C@@H]2[C@@H](CCN2C(=O)C2CC2)[C@H]1CO | nt | 61 | -47 | 3 | nt | nt | nt | nt
COc1ccc(S(=O)(=O)N2C[C@@H](O)COC[C@@H]3O[C@@H](CC(=O)NCc4ccc(Cl)c(Cl)c4)CC[C@H]32)cc1 | nt | 168* | -4 | -1 | 89 | 24 | 25 | 42*
CC(=O)N1CCCCN2[C@H](CO)[C@@H](c3ccc(-c4cccc(C)c4)cc3)[C@@H]2C1 | nt | 4 | 34 | 0 | nt | nt | nt | nt
CN(C)c1ccc2c(c1)[C@@H]1C[C@H](CC(=O)NCc3ccc(Oc4ccccc4)cc3)O[C@@H](CO)[C@@H]1O2 | -3 | 153* | -75 | nt | 47 | 9 | 53* | 55*
O=C([C@H]1[C@H](CO)[C@H]2Cn3c(cccc3=O)[C@@H]1N2Cc1cccc(Cl)c1)N1CCOCC1 | nt | 100* | nt | -1 | -38 | 27 | -10 | -2
C[C@]12C[C@@H](O)[C@@H]3C[C@@]1(O[C@@H]1O[C@H](CO)[C@@H](O)[C@H](O)[C@H]1O)[C@]3(COC(=O)c1ccccc1)C(=O)O2 | 0 | nt | nt | nt | nt | nt | nt | nt
O=C(CN1CCOCC1)N1CCCCN2[C@H](CO)[C@@H](c3ccc(C#Cc4ccccc4F)cc3)[C@H]2C1 | nt | 110* | -8 | 1 | 97* | -12 | 54* | 95*
C[C@@H]1CN([C@@H](C)CO)C(=O)c2cc(NC(=O)c3ccncc3)ccc2O[C@H]1CN(C)Cc1ccc(C(F)(F)F)cc1 | nt | 100* | -23 | 0 | 24 | -4 | 9 | 36
O=C1CCC(C(=O)Nc2cc(F)cc(F)c2)=NN1 | 1 | nt | nt | nt | nt | nt | nt | nt
O=C(Cn1cnc2ccccc2c1=O)Nc1ccc(I)cc1 | 0 | nt | nt | nt | nt | nt | nt | nt
O=C(C1CCOCC1)N1CC[C@@H]2[C@H]1c1cc(-c3ccc(F)cc3)ccc1N[C@@H]2CO | nt | 105* | 4 | 3 | ? | 82 | -9 | 23

From PubChem
